Screening data: PubChem, The Scripps Research Institute Molecular Screening Center
Rows were chosen to be rich in hits. Some 2.1% of all compounds tested hit in one or more screens of this group.
PKA-R2B act: activators of human PKA-R2B complex. P22694+P31323. PKA-R2B holoenzyme dissociation, Cy5-IP20 fluorescence polarization; R2B truncated from residue 108, S112A mutant; 0% DMSO only, 100% 113 µM cGMP. activation, % at 11.4 µM. 340,000 tested, 0.079% active. AID 504700;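 active = activation above a cutoff set at the mean over all compounds plus 3 SD, cut at about 18% in these data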;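 note: higher means more holoenzyme dissociation and a rise in polarization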
Target sequence (P31323 whole entry, looked up, other chains not shown, the tested form may be a part): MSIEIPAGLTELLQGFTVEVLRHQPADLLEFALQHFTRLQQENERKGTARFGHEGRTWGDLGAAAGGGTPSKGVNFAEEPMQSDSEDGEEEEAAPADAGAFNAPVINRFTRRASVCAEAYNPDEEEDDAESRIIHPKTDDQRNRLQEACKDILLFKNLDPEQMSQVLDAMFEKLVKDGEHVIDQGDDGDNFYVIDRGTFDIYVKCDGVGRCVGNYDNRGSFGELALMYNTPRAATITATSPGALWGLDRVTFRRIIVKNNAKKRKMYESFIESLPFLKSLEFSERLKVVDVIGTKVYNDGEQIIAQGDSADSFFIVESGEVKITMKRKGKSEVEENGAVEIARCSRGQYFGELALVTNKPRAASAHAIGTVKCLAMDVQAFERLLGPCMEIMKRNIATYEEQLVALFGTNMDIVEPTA
MsrA inh: bovine MsrA inhibition; inhibition, % at 15.5 µM; purified bovine MsrA, absorbance read-out; 360,000 tested, 0.75% active;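 note: 0% = vehicle wells with enzyme and 100% = reference inhibitor wells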
PKA-R1A act: activators of PKA-R1A complex | activation, % at 11.4 µM | P00514+P68181 | 340,000 tested, 0.083% active | PKA-R1A dissociation, Cy5-IP20 fluorescence polarization; scaled: DMSO 0%, 113 µM cGMP 100%;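 active = percent activation above the mean of all tested compounds plus 3 SD, cut at about 19% in these data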;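 note: higher means more PKAc released from R1A so a rise in polarization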
VIM-2 inh: inhibitors of Pseudomonas aeruginosa VIM-2 metallo-beta-lactamase | inhibition, % at 5.6 µM | AID 1527 | 290,000 tested, 0.89% active | purified VIM-2, nitrocefin hydrolysis, epi-absorbance fluorescence;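 active = inhibition above the mean of all tested compounds plus 3 SD, cutoff set per screening run, cut at about 7.5% in these data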;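 note: red hydrolysis product quenches plate fluorescence so inhibitors raise well fluorescence; 0% = enzyme with DMSO and 100% = DMSO without enzyme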
MsrA act: bovine methionine sulfoxide reductase A activation; purified bovine MsrA, absorbance read-out; activation, % at 10.6 µM; 360,000 tested, 0.3% active; in the data active = activation above about 7.5%;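 note: 0% = vehicle and 100% = reference activator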
IMP-1 inh: blocks Pseudomonas aeruginosa IMP-1 metallo-beta-lactamase. purified IMP-1, nitrocefin hydrolysis, epi-absorbance fluorescence. inhibition, % at 5.6 µM. 290,000 tested, 0.45% active;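 active = inhibition above the mean plus 3 SD of all compounds in the same screening run, cut at about 4.5% in these data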;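 note: 0% = IMP-1 with DMSO and 100% = DMSO wells lacking enzyme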
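Test system: recombinant IMP-1 enzyme, purified / Medium: HEPES buffer pH 7.1 with ZnSO4 and Brij 35 / Doses: single dose, 5.6 µM / Times: 25 °C, 15 min preincubation, 25 min reaction / Detection: Epi-absorbance via hydrolysed-nitrocefin quenching of white-plate fluorescence, 480/530 nm, EDTA stop / Evaluation: percent inhibition from optical density relative to buffer-blank wells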
VIM-2 confirm: VIM-2 inhibition, confirmation assay; shares compounds with IMP-1 inh; purified VIM-2 enzyme, nitrocefin absorbance; inhibition, % at 5.6 µM; 200 tested, 73% active; in the data active = inhibition above about 8%;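 note: 0% = enzyme with vehicle and 100% = no enzyme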
TEM-1 counter: blocks E. coli TEM-1 beta-lactamase, VIM-2 IMP-1 counter-screen | shares compounds with IMP-1 inh | nitrocefin absorbance inhibition | inhibition, % at 5.6 µM | 200 tested, 50% active | AID 2184; in the data active = inhibition above about 0.66%
Target sequence (P62593 whole entry, looked up): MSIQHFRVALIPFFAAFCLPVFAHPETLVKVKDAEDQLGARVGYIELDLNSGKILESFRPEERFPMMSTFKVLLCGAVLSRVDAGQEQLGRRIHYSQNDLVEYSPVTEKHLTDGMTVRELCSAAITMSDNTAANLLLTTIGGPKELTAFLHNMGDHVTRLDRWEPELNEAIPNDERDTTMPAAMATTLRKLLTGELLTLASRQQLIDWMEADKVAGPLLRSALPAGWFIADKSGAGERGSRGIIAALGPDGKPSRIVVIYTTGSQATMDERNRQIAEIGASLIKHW
IMP-1 confirm: confirmation of P. aeruginosa IMP-1 metallo-beta-lactamase inhibitors; shares compounds with IMP-1 inh; purified IMP-1 enzyme, absorbance substrate hydrolysis; inhibition, % at 5.6 µM; 200 tested, 60% active; in the data active = inhibition above about 4.9%;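 note: 0% = enzyme with vehicle and 100% = vehicle without enzyme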
MsrA conf: confirmation of bovine MsrA inhibitors | shares compounds with MsrA inh | inhibition, % at 15.5 µM | purified bovine MsrA, absorbance read-out | 2,300 tested, 41% active;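 note: coupled to thioredoxin reductase with NADPH and selenocystamine and DMSO as substrate; 0% = vehicle only and 100% = full effect of reference inhibitor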
The depositor's hits bear a star. Cut-off read from the data, not from the text of the source, unless noted: active = inhibition above about 4.5%; inactive = the rest.

What do the screens show for `CCOC(=O)C1=CCN(S(=O)(=O)c2ccc(F)cc2)C1c1ccc(Cl)cc1` (stereo unspecified)?
MsrA inh: 0.4

What do the screens show for `CCOc1ccc(Nc2nc(NCCN3CCOCC3)nc(OC)n2)cc1`?
PKA-R2B act: -14.4; MsrA inh: -0.8; PKA-R1A act: -2.0; VIM-2 inh: 41.7*; MsrA act: -3.7; IMP-1 inh: 37.5*; VIM-2 confirm: -0.1; TEM-1 counter: -3.9; IMP-1 confirm: -1.4

What do the screens show for `CCCc1cc(C(N)=S)ccn1`?
PKA-R2B act: -0.6; MsrA inh: -0.7; PKA-R1A act: 1.6; VIM-2 inh: 7.6; MsrA act: -1.4; IMP-1 inh: 4.8*; VIM-2 confirm: 3.3; TEM-1 counter: -1.2; IMP-1 confirm: 0.5

How did CC1=CC2=NC(=O)/C(=C/c3coc4ccc(Cl)cc4c3=O)C(=N)N2O1 do in these assays?
PKA-R2B act: -3.4; MsrA inh: 0.8; PKA-R1A act: -6.3; VIM-2 inh: 12.7*; MsrA act: -6.4; IMP-1 inh: 9.4*; VIM-2 confirm: 7.8*; TEM-1 counter: -1.9; IMP-1 confirm: 2.4

What do the screens show for `COc1ccc(/C=C2\CCCc3c2nc2ccccc2c3C(=O)O)cc1OC`?
VIM-2 inh: 16.4*; IMP-1 inh: 17.4*; VIM-2 confirm: 22.8*; TEM-1 counter: 39.2*; IMP-1 confirm: 19.2*

Results for CSc1ccc(/C=C2\C(=N)N3N=C(CC(=O)N4CCOCC4)SC3=NC2=O)cc1 ?
PKA-R2B act: 7.8; MsrA inh: -0.1; PKA-R1A act: -6.0; VIM-2 inh: -3.0; MsrA act: -12.7; IMP-1 inh: -2.9

How did COc1ccc(N=Nc2nc3ccc(Br)cc3n2C)cc1 do in these assays?
PKA-R2B act: -7.3; MsrA inh: 0.4; PKA-R1A act: -2.9; VIM-2 inh: 25.9*; MsrA act: 6.7; IMP-1 inh: 25.2*; VIM-2 confirm: -2.3; TEM-1 counter: -4.9; IMP-1 confirm: -3.9

What do the screens show for `O=C(NC1CC1)C1CCN(c2ncnc3c2sc2cccc(F)c23)CC1`?
PKA-R2B act: 8.9; MsrA inh: 0.8; PKA-R1A act: 1.4; VIM-2 inh: 13.9*; MsrA act: -3.2; IMP-1 inh: 5.1*; VIM-2 confirm: 27.5*; TEM-1 counter: -5.9; IMP-1 confirm: -1.2

Results for C=CCn1c(SCC(=O)Nc2ccc(OC)cc2)nc2c([nH]c3ccccc32)c1=O ?
PKA-R2B act: -8.3; MsrA inh: 0.9; PKA-R1A act: 10.2; VIM-2 inh: -1.0; MsrA act: -6.4; IMP-1 inh: 0.1

Results for N#CC1=C(N)Oc2c(O)cc3ccccc3c2C1c1ccsc1 (stereo unspecified) ?
PKA-R2B act: -13.5; MsrA inh: 8.5*; PKA-R1A act: -16.7; VIM-2 inh: 8.1*; MsrA act: -3.8; IMP-1 inh: 4.6*; VIM-2 confirm: -0.4; TEM-1 counter: -5.2; IMP-1 confirm: -2.9; MsrA conf: 10.4*

What do the screens show for `O=C(O)Cn1cc(C(=S)N2CCCCC2)c2ccccc21`?
PKA-R2B act: -0.1; MsrA inh: 1.4; PKA-R1A act: -6.9; VIM-2 inh: 9.2*; MsrA act: -8.8; IMP-1 inh: 5.0*; VIM-2 confirm: -2.9; TEM-1 counter: -5.6; IMP-1 confirm: -3.7

How did O=C(O)c1ccccc1-c1ccc(/C=C/c2cc(C(F)(F)F)[nH]c(=O)n2)o1 do in these assays?
PKA-R2B act: -18.3; MsrA inh: 3.2; PKA-R1A act: -3.0; VIM-2 inh: 8.2*; MsrA act: -6.0; IMP-1 inh: 5.5*; VIM-2 confirm: 14.8*; TEM-1 counter: 37.4*; IMP-1 confirm: 11.1*

How did Cc1ccc(-c2cc(C(=O)O)c3sc(N4CCCCC4)nc3n2)cc1 do in these assays?
PKA-R2B act: -5.4; MsrA inh: 2.4; PKA-R1A act: 0.0; VIM-2 inh: -1.9; MsrA act: 0.1; IMP-1 inh: 0.3

What do the screens show for `Nc1ccc2nc3c(=O)n(CCc4ccccc4)c(=O)[nH]c3nc2c1`?
MsrA inh: -0.2; VIM-2 inh: 9.1*; MsrA act: -4.4; IMP-1 inh: 11.4*; VIM-2 confirm: 19.1*; TEM-1 counter: 33.4*; IMP-1 confirm: 17.6*

Results for CCN(CC)c1ccc(C(=O)NNC(=O)c2cccn2C)cc1 ?
PKA-R2B act: -1.9; MsrA inh: 3.0; PKA-R1A act: -3.0; MsrA act: 0.5

How did CC(C)c1cccc(-c2csc(C(C)(O)c3ccncc3)n2)c1 (stereo unspecified) do in these assays?
MsrA inh: -0.6; MsrA act: -1.4

What do the screens show for `CCOC(=O)C1=C(Nc2ccc(Br)cc2)C(=O)N(CC)C1`?
MsrA inh: 2.9

Results for Cc1cccc(N2C(=O)c3cccc4c(N)ccc(c34)C2=O)c1 ?
PKA-R2B act: 6.2; MsrA inh: 0.0; PKA-R1A act: -2.2; VIM-2 inh: 21.3*; MsrA act: -2.2; IMP-1 inh: 24.8*; VIM-2 confirm: 21.3*; TEM-1 counter: 30.7*; IMP-1 confirm: 18.8*

How did O/C=c1\ccc2cccc3nc(C(F)(F)F)nc1c23 do in these assays?
PKA-R2B act: -6.2; MsrA inh: 1.9; PKA-R1A act: 1.0; VIM-2 inh: 21.2*; MsrA act: 1.0; IMP-1 inh: 6.8*; VIM-2 confirm: 32.9*; TEM-1 counter: 5.0*; IMP-1 confirm: 10.8*

What do the screens show for `Nc1ccc2c3c(cccc13)C(=O)N(c1ccccc1)C2=O`?
PKA-R2B act: -8.4; MsrA inh: 1.1; PKA-R1A act: -7.1; VIM-2 inh: 35.0*; MsrA act: -1.6; IMP-1 inh: 37.4*; VIM-2 confirm: 35.2*; TEM-1 counter: 47.0*; IMP-1 confirm: 32.8*

Results for c1ccc2c(Cn3ccnc3)c[nH]c2c1 ?
PKA-R2B act: -12.3; MsrA inh: -0.2; PKA-R1A act: -13.7; VIM-2 inh: -0.9; MsrA act: -0.4; IMP-1 inh: -1.3
